# Reference: ChEMBL document CHEMBL1153806, “Preclinical efficacy of a carboxylesterase 2-activated prodrug of doxazolidine” (J Med Chem, 2009)
# Active and inactive are the calls of the source. The calls are words filed in the database; no cut-off is given here.
# Legend:
# HepG2 [1] = assay: Cytotoxicity against human HepG2 cells expressing CES2 gene expressing CES2 gene after 5 to 6 days by MTT assay; assay type: functional
# HepG2 [2] = assay: Antitumor activity against human HepG2 cells expressing CES2 gene xenografted in NOD/SCID mouse assessed as inhibition of tumor growth at 4 to 5 mg/kg, iv administered on day 7, 14 and 21 after tumor implantation; assay type: functional, organism-based
# Method in brief: (§1)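 NOD/SCID females, 4–6 weeks old, each given ~1.5 × 10⁷ N-Hep G2 cells s.c. in the left flank; 10 mice/group. Dosed i.v. by tail vein on days 7, 14 and 21, in mg/kg Dox-equivalent, from DMSO diluted into D5W (5% DMSO/95% D5W), 100 µL/mouse. Vehicle-only controls. The 3 mg/kg group was redosed at 5 mg/kg on days 45 and 52. Tumor volume (π × short diameter² × long diameter/6) measured weekly.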
# HepG2 [3] = assay: Antitumor activity against human HepG2 cells expressing CES2 gene xenografted in pentyl PABC-doxazolidine-pretreated NOD/SCID mouse assessed as slowing of large, rapidly growing tumor growth at 5 mg/kg, iv administered on day 45 after tumor implantation; assay type: functional, organism-based; design: dose 5 mg/kg; method in brief: as §1
# HepG2 [4] = assay: Antitumor activity against human HepG2 cells expressing CES2 gene xenografted in pentyl PABC-doxazolidine-treated NOD/SCID mouse assessed as slowing of large, rapidly growing tumor growth at 5 mg/kg, iv administered on day 52 after tumor implantation; assay type: functional, organism-based; design: dose 5 mg/kg; method in brief: as §1
# [5] = Toxicity in pentyl PABC-doxazolidine-treated NOD/SCID mouse xenografted with human HepG2 cells expressing CES2 gene assessed as mortality rate at 5 mg/kg, iv administered on day 52 after tumor implantation; assay type: organism-based; design: dose 5 mg/kg, route intravenous; conditions: in vivo, read-out: Activity
# Method in brief: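 NOD/SCID females carried s.c. left-flank N-Hep G2 xenografts (about 1.5 × 10⁷ cells). They first received i.v. 3 mg/kg Dox-equivalent on days 7, 14 and 21. The same group was then redosed i.v. at 5 mg/kg on days 45 and 52 in 5% DMSO/95% D5W. There were 10 mice per group. Deaths were counted to the end of the study.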
# Mus musculus [6] = assay: Toxicity in NOD/SCID mouse xenografted with human HepG2 cells expressing CES2 gene assessed as body weight loss at 5 mg/kg, iv administered on day 7, 14 and 21 after tumor implantation measured after 3 weeks; assay type: organism-based; design: dose 5 mg/kg, route intravenous; conditions: in vivo, 504 h
# Method in brief: (§2)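 Same NOD/SCID N-Hep G2 flank xenograft model: i.v. tail-vein dosing on days 7, 14 and 21 in 5% DMSO/95% D5W, doses in Dox-equivalent mg/kg, 10 mice/group, vehicle controls. Body weight recorded weekly and followed over the first 5 weeks.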
# Mus musculus [7] = assay: Toxicity in NOD/SCID mouse xenografted with human HepG2 cells expressing CES2 gene assessed as body weight loss at 5 mg/kg, iv administered on day 7, 14 and 21 after tumor implantation measured after 5 weeks; assay type: organism-based; design: dose 5 mg/kg, route intravenous; conditions: in vivo, 840 h; method in brief: as §2
# NCI-H1435 [8] = assay: Antitumor activity against human NCI-H1435 cells expressing CES2 gene xenografted in pentyl PABC-doxazolidine-pretreated athymic nude mouse assessed as inhibition of tumor growth at 3 to 4 mg/kg, iv administered on day 63 after tumor implantation; assay type: functional, organism-based
# Method in brief: (§3)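 Athymic nude females, 4–6 weeks old, given ~2 × 10⁶ H1435 cells s.c. in the left flank on day 0; 10 mice/group. I.v. tail-vein doses (Dox-equivalent mg/kg) in 5% DMSO/95% D5W on days 7, 14 and 21, with all groups retreated on days 56, 63 and 70; vehicle controls. Caliper volume π × short² × long/6. Cube roots analysed with day-7 size as baseline covariate, by period.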
# NCI-H1435 [9] = assay: Antitumor activity against human NCI-H1435 cells expressing CES2 gene xenografted in pentyl PABC-doxazolidine-pretreated athymic nude mouse assessed as inhibition of tumor growth at 3 to 4 mg/kg, iv administered on day 70 after tumor implantation; assay type: functional, organism-based; method in brief: as §3
# Mus musculus [10] = assay: Toxicity in athymic nude mouse xenografted with human NCI-H1435 cells expressing CES2 gene at 3 to 4 mg/kg, iv administered on day 7, 14 and 21 after tumor implantation; assay type: organism-based; design: dose 3-4 mg/kg, route intravenous; conditions: in vivo
# NCI-H1435 [11] = assay: Antitumor activity against human NCI-H1435 cells expressing CES2 gene xenografted in athymic nude mouse assessed as slowing of tumor growth at 4 mg/kg, iv administered as three weekly infusion from day 21 to 56 after tumor implantation; assay type: functional, organism-based; design: dose 4 mg/kg; method in brief: as §3
# Mus musculus [12] = assay: Toxicity in athymic nude mouse xenografted with human NCI-H1435 cells expressing CES2 gene assessed as myofibril disorganization and vacuolization of heart tissue administered with six iv injection of 3 to 4 mg/kg by hematoxylin/eosin staining-based microscopy; assay type: organism-based; design: dose 3-4 mg/kg, route intravenous; conditions: in vivo
# Method in brief: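 Hearts and livers taken from the H1435 nude-mouse study (six i.v. injections) after CO₂/cervical dislocation. Fixed in 10% formalin for 24 h, paraffin-embedded, and cut at 4 µm. Slides deparaffinized in xylene and ethanol, stained with Mayer's hematoxylin for 2 min, blued in 1% ammonium hydroxide, and counterstained with eosin for 30 s. Examined by light microscopy.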
# Mus musculus [13] = assay: Toxicity in athymic nude mouse xenografted with human NCI-H1435 cells expressing CES2 gene assessed as occurrence of fatty liver administered with six iv injection of 4 mg/kg by hematoxylin/eosin staining-based microscopy; assay type: organism-based; design: dose 4 mg/kg, route intravenous; conditions: in vivo
# Method in brief: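 Female athymic nude mice, 4–6 weeks old, 10 per group. About 2 × 10⁶ H1435 cells were implanted s.c. into the left flank. I.v. tail-vein doses (Dox-equivalent) were given on days 7, 14, 21, 56, 63 and 70 in 5% DMSO/95% D5W. At sacrifice, organs were fixed in 10% formalin for 24 h and paraffin-embedded. Sections were cut at 4 µm and stained with hematoxylin/eosin for microscopy.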
# Mus musculus [14] = assay: Toxicity in athymic nude mouse xenografted with human NCI-H1435 cells expressing CES2 gene assessed as vacuolar degeneration of kidney tissue administered with six iv injection of 3 to 4 mg/kg by hematoxylin/eosin staining-based microscopy; assay type: organism-based; design: dose 3-4 mg/kg, route intravenous; conditions: in vivo
# Method in brief: (§4)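 Kidney and ileum taken from the H1435 nude-mouse study (six i.v. injections). Formalin-fixed for 24 h, paraffin-embedded, and cut into 4 µm sections. Sections deparaffinized in xylene, rehydrated through an ethanol series, stained in Harris hematoxylin for 50 s with eosin, then dehydrated and mounted. Morphology assessed by microscopy.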
# Mus musculus [15] = assay: Toxicity in athymic nude mouse xenografted with human NCI-H1435 cells expressing CES2 gene assessed as vacuolar damage in ileum administered with six iv injection of 3 to 4 mg/kg by hematoxylin/eosin staining-based microscopy; assay type: organism-based; design: dose 3-4 mg/kg, route intravenous; conditions: in vivo; method in brief: as §4
# [16] = Metabolic stability in NOD/SCID mouse plasma up to 24 hrs by reverse-phase HPLC analysis; assay type: ADME, cell-free; conditions: read-out: Stability
# Method in brief: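 PPD from a 1 mM DMSO stock diluted 10 µL into 190 µL of plasma (healthy NOD/SCID mouse, or pooled human from 40 donors) at 37 °C; sampled at 0 and 24 h. Samples digested with proteinase K (2 mg/mL) for 4 h at 37 °C, then run on C18 reverse-phase HPLC with a triethylammonium acetate pH 6.0/acetonitrile gradient, detection at 480 nm.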
# NCI60 = assay: Growth inhibition of human NCI60 cells after 2 days by sulforhodamine B assay; assay type: functional, cell-based
compound,measurement,setting,value
CCCCCOC(=O)Nc1ccc(COC(=O)N2CO[C@@H]3[C@H](C)O[C@@H](O[C@H]4C[C@](O)(C(=O)CO)Cc5c(O)c6c(c(O)c54)C(=O)c4c(OC)cccc4C6=O)C[C@@H]32)cc1,logIC50,HepG2 [1],-6.9
same,inhibition,HepG2 [2],Active
same,Activity,HepG2 [3],Active
same,Activity,HepG2 [4],Active
same,mortality,[5],60%
same,Activity,Mus musculus [6],18%
same,Activity,Mus musculus [7],10%
same,inhibition,NCI-H1435 [8],Active
same,inhibition,NCI-H1435 [9],Active
same,Activity,Mus musculus [10],Non-toxic
same,Activity,NCI-H1435 [11],inactive
same,Activity,Mus musculus [12],Non-toxic
same,Activity,Mus musculus [13],Toxic
same,Activity,Mus musculus [14],Non-toxic
same,Activity,Mus musculus [15],Non-toxic
same,remaining at 24 h,[16],16%
same,growth inhibition (GI),NCI60,Active
